# MEKK3 PB1 HTS: MEKK3-MEK5 PB1 interaction, increase or decrease | binding response (% of control), % at 10 µM | 1.4% of 290,000 active | AID 1529 | bead-based flow cytometry, Alexa488-MEK5 binding to MEKK3; actives lie on both sides; 0 = blocked by unlabeled MEK5, 100 = vehicle | Q99759;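 active = binding response more than 3 SD above or below the average of its plate-row segment, actives on both sides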;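 also: Alexa488 bead fluorescence after subtracting the streptavidin-only scavenger bead signal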
# Target sequence (Q99759 whole entry, looked up): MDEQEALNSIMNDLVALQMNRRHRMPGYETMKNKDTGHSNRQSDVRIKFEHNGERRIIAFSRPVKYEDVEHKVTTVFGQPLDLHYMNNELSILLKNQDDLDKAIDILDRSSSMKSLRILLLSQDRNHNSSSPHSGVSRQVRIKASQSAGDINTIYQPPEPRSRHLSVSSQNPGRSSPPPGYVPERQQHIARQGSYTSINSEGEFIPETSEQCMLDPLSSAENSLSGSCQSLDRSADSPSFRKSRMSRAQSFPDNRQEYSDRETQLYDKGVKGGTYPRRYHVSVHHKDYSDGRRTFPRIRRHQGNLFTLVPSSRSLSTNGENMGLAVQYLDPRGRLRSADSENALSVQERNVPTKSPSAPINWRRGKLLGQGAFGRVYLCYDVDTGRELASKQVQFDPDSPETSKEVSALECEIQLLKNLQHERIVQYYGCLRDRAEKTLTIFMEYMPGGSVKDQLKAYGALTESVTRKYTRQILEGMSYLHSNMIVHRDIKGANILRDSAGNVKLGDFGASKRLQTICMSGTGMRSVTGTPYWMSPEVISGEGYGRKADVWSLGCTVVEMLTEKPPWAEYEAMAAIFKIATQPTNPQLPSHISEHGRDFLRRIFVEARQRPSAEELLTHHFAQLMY
# MEKK2wt PB1 HTS: raises or lowers MEK5 binding to wildtype human MEKK2 PB1 domain; Q9Y2U5; bead flow cytometry, Alexa488-MEK5 binding to MEKK2 WT; actives lie on both sides; binding response (% of control), % at 10 µM; 1.1% of 290,000 active; AID 1531; in the data active = binding response below about 67% or above about 130%
# VIM-2 inhibitor: blocks Pseudomonas aeruginosa VIM-2 metallo-beta-lactamase; purified VIM-2, nitrocefin hydrolysis, epi-absorbance fluorescence; inhibition, % at 5.6 µM; 0.89% of 290,000 active; AID 1527;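 active = inhibition above the mean of all tested compounds plus 3 SD, cutoff set per screening run, cut at about 7.5% in these data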;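 also: red hydrolysis product quenches plate fluorescence so inhibitors raise well fluorescence; 0% = enzyme with DMSO and 100% = DMSO without enzyme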
# MEKK2 mut-MEK5: signal of MEK5 binding to mutant human MEKK2 PB1 domain; bead flow cytometry, Alexa488-MEK5 binding to MEKK2 mutant; percent response, % at 10 µM; 0.35% of 290,000 active; in the data active = percent response above about 24%, passing the limit was not always enough
# IMP-1 inh: blocks Pseudomonas aeruginosa IMP-1 metallo-beta-lactamase. purified IMP-1, nitrocefin hydrolysis, epi-absorbance fluorescence. inhibition, % at 5.6 µM. 0.45% of 290,000 active. AID 1556;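 active = inhibition above the mean plus 3 SD of all compounds in the same screening run, cut at about 4.5% in these data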;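 also: 0% = IMP-1 with DMSO and 100% = DMSO wells lacking enzyme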
#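 System: purified IMP-1; amount: IMP-1 0.2 nM before substrate addition; compound: single dose, 5.6 µM; times: 25 °C, 15 min preincubation, 25 min reaction; signal: Epi-absorbance via hydrolysed-nitrocefin quenching of white-plate fluorescence, 480/530 nm, EDTA stop; benchmarks: DMSO with and without IMP-1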
# MEKK2wt confirm: raises or lowers MEK5 binding to wildtype human MEKK2, retest; bead flow cytometry, Alexa488-MEK5 binding to MEKK2 WT; actives lie on both sides; binding response (% of control), % at 10 µM; shares compounds with MEKK3 PB1 HTS; 2.4% of 5,900 active; AID 1892; in the data active = binding response below about 16% or above about 210%; inactive = in between
# MEKK2mut-MEK5: signal of MEK5 binding to mutant human MEKK2, retest; shares compounds with MEKK3 PB1 HTS; bead flow cytometry, Alexa488-MEK5 binding to MEKK2 mutant; percent response, % at 10 µM; 2% of 5,900 active; AID 1893; in the data active = percent response mostly above about 71%, no sharp cut-off; inactive = mostly below about 38%;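 also: higher means compound restores mutant binding toward wildtype level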
# MEKK3-MEK5 inh: confirmation of inhibitors of MEK5 binding to human MEKK3 | shares compounds with MEKK3 PB1 HTS | bead flow cytometry, Alexa488-MEK5 binding to MEKK3; stronger effect = lower value | binding response (% of control), % at 10 µM | 1.8% of 5,900 active | AID 1894;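 active = binding response below 72% of control, or above a set upper limit, though filed actives all read lower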;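 also: 100% = DMSO only wells and 0% = binding blocked by excess unlabeled MEK5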
# The depositor's hits bear a star; nt = no result given; [ ] = dose if it differs, or a comment. A selection: hits, their analogues and other compounds. The true share with any hit is near 3.4%.
SMILES,MEKK3 PB1 HTS,MEKK2wt PB1 HTS,VIM-2 inhibitor,MEKK2 mut-MEK5,IMP-1 inh,MEKK2wt confirm,MEKK2mut-MEK5,MEKK3-MEK5 inh
O=C(Nc1nccs1)c1cccc(S(=O)(=O)N2CCCCC2)c1,99,102,-1,3,-2,nt,nt,nt
CCC1(C)NC(=O)N(CC(=O)Nc2sc3c(c2C(N)=O)CCC3)C1=O (configuration not stated),99,100,-3,-1,-4,nt,nt,nt
CCOC(=O)c1c(/N=C/c2cc(OC)cc([N+](=O)[O-])c2O)sc(C)c1C,135*,103,-3,0,1,104,3,98
Cc1cccc(-c2cc3nc(C)cc(C)n3n2)c1,99,90,-3,-11,-3,nt,nt,nt
O=C(NCCCN1CCCCC1)c1ccc2c(=O)n(CCc3ccccc3)c(=O)[nH]c2c1,nt,nt,0,nt,-1,nt,nt,nt
O=c1[nH]ncc(N/N=C\c2ccncc2)c1Cl,136*,118,0,5,1,87,-11,88
CCCC[C@@H](CN[C@H](C)CNC)NCC1CCC(C(C)(C)C)CC1 (some centres not stated),108,131,-3,2,4,nt,nt,nt
COc1ccc(NS(=O)(=O)c2cc(NC(=O)CCSc3ccccc3)ccc2OC)cc1,145*,111,-6,-1,-2,100,0,105
Cc1cccn2c(NC(=O)c3cccs3)c(-c3ccccc3)nc12,138*,107,-1,1,-2,101,3,104
COc1ccc([N+](=O)[O-])cc1NC(=O)c1ccc(C)o1,187*,109,-5,1,-4,96,-1,95
COc1cc2nc(N3CCN(c4cc(C)ccc4C)CC3)nc(N)c2cc1OC,106,186*,-2,42*,-1,226*,75*,113
OC(CNCCc1ccc(Cl)cc1)COc1cc(Cl)ccc1Cl (configuration not stated),107,122,-2,26*,-3,128,22,105
CCCCC(CCC(=O)Nc1cc([N+](=O)[O-])ccc1O)C(=O)O (configuration not stated),98,95,0,-1,-2,nt,nt,nt
COc1cc(/C=C(\C#N)C(=O)NCCc2ccccc2)cc(OC)c1O,101,105,-3,2,-4,nt,nt,nt
Cc1oc(C(C)(C)C)cc1C(=O)N1CCN(c2ncccc2C(F)(F)F)CC1,95,95,-2,-11,-1,nt,nt,nt
CN(C)CCCN(C(=O)c1ccc2ccccc2c1)c1nc2cc3c(cc2s1)OCO3,106,142*,-1,24*,-2,140,19,104
CC(NC(=O)CN(c1ccccc1F)S(C)(=O)=O)c1ccccc1 (configuration not stated),107,106,-1,27*,-2,107,-1,102
Cc1cccc(C)c1NC(=S)N(Cc1ccco1)C1CCN(C(C)C)CC1,128*,107,-3,1,-4,112,15,105
COc1cc(OC)cc(C(=O)N2CCN(Cc3ccccc3C(F)(F)F)CC2)c1,105,105,0,4,-4,nt,nt,nt
COC(=O)c1ccc(N2CCN(S(=O)(=O)c3ccc(Br)cc3)CC2)c([N+](=O)[O-])c1,129*,124,-3,8,-1,97,-5,94
S=C1CCC(c2ccc(Cl)cc2)=NN1c1ccccc1,104,99,-1,2,-3,nt,nt,nt
CC(C)c1ccc(N2C(=O)CC(Sc3ncn[nH]3)C2=O)cc1 (configuration not stated),107,112,-3,4,-3,nt,nt,nt
Cc1sc(-c2ccncc2)nc1OC(=O)c1ccc(Cl)cc1,106,105,-2,1,-1,nt,nt,nt
O=C(NCCCO)/C(=C/c1ccco1)NC(=O)c1ccc(Br)o1,99,100,1,2,-1,nt,nt,nt
CCCOc1ccc(C(=O)CCC(=O)OCC(=O)Nc2ccc(Oc3ccccc3)cc2)cc1,110,147*,-4,71*,-1,112,3,108
SMILES,MEKK3 PB1 HTS,MEKK2wt PB1 HTS,VIM-2 inhibitor,MEKK2 mut-MEK5,IMP-1 inh,MEKK2wt confirm,MEKK2mut-MEK5,MEKK3-MEK5 inh
CC(C)[C@H](NC(N)=O)C(=O)Nc1ccc(Oc2ccccc2)cc1,42*[inhibitor],51,2,-18,-1,108,5,104
CCn1c(SCc2ccc(C(=O)O)cc2)nnc1-c1ccc(Cl)cc1,106,105,-4,2,-2,nt,nt,nt
C=CCSc1nnc(CNC(=O)c2ccccc2C)n1C(C)C,140*,121,-3,4,-3,101,-3,96
Cc1nc(CS(=O)(=O)c2ccc(Cl)cc2)sc1C(=O)O,129*,129,-1,23,-1,101,-4,101
COc1ccc(/C=N/N=C2\SCC(=O)N2c2c(C)n(C)n(-c3ccccc3)c2=O)cc1OC,146*,108,-1,4,-2,102,2,104
COCCOC(=O)c1c(C)oc2ccc(OC(=O)c3c(OC)cccc3OC)cc12,101,98,0,-7,-3,nt,nt,nt
Nc1cc(N)nc(SCC(=O)Nc2ccccc2N2CCOCC2)n1,95,91,0,-4,-2,nt,nt,nt
Cc1ccc(NC(=O)C(C)N2CCc3ccccc3C2)cc1 (configuration not stated),104,104,-4,4,-3,nt,nt,nt
O=C(CC(=O)N/N=C\c1ccc([N+](=O)[O-])cc1)NCCc1ccccc1,91,92,-2,-6,0,nt,nt,nt
Cc1ccc(C(=O)COC(=O)CNC(=O)c2ccc(Br)o2)cc1[N+](=O)[O-],97,101,0,0,-2,nt,nt,nt
OCc1nnc2c3ccccc3c(-c3ccccc3)nn12,122*,118,11*,10,2,106,8,103
CC(C)c1ccc(/C=c2\sc3nc(-c4ccncc4)nn3c2=O)cc1,91,92,-1,-12,-4,nt,nt,nt
O=C(Cn1cc(C(F)(F)F)cc(Cl)c1=O)NCCc1ccccc1,135*,108,-5,0,-4,103,2,102
Cc1ccc2c(c1)c1c3n2CCN(CC(N)=O)C3CCC1 (configuration not stated),100,105,2,0,0,nt,nt,nt
C[C@]12CCC3C(CC[C@H]4CCCC[C@]34C)C1CC[C@@]2(O)CNCCO (some centres not stated),105,139*,-3,27*,-2,130,20,107

# Screening results as filed in PubChem BioAssay.
